Experimental data as given in ChEMBL document CHEMBL4350999, “Enhanced tumor retention of NTSR1-targeted agents by employing a hydrophilic cysteine cathepsin inhibitor” (Eur J Med Chem, 2019).
The source made the active and inactive calls. No cut-off for these calls is given here.

Experiments:
[1] = Ratio of drug uptake in SCID mouse xenograted with human HT-29 cells assessed as tumour retention to drug uptake in muscle of SCID mouse xenografted with human HT-29 cells measured after 24 hrs using 177Lu labelled compound; type: ADME, tissue-based, Tumor/Muscle
Summary of the method: (§1)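 Female SCID mice (5 weeks old) received s.c. flank HT-29 cells (5 × 10^6 in Matrigel). At ~80 mm3, two weeks later, mice were randomized and given 10 μCi (0.37 MBq) of purified 177Lu conjugate i.v. by tail vein. Mice were killed at 4, 24 or 72 h. Tissues were weighed and gamma counted as %ID/g, mean ± SD, n = 5. Tumor-to-tissue ratios were calculated.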

[2] = Ratio of drug uptake in SCID mouse xenograted with human HT-29 cells assessed as tumour retention to drug uptake in liver of SCID mouse xenografted with human HT-29 cells measured after 4 hrs using 177Lu labelled compound; type: ADME, tissue-based, Tumor/Liver; summary of the method: as §1
[3] = Ratio of drug uptake in SCID mouse xenograted with human HT-29 cells assessed as tumour retention to drug uptake in kidney of SCID mouse xenografted with human HT-29 cells measured after 4 hrs using 177Lu labelled compound; type: ADME, tissue-based, Tumor/Kidney; summary of the method: as §1
[4] = Ratio of drug uptake in SCID mouse xenograted with human HT-29 cells assessed as tumour retention to drug uptake in small intestine of SCID mouse xenografted with human HT-29 cells measured after 24 hrs using 177Lu labelled compound; type: ADME, tissue-based, Tumor/Small intestine; summary of the method: as §1
[5] = Ratio of drug uptake in SCID mouse xenograted with human HT-29 cells assessed as tumour retention to drug uptake in large intestine of SCID mouse xenografted with human HT-29 cells measured after 72 hrs using 177Lu labelled compound; type: ADME, tissue-based, Tumor/Large intestine; summary of the method: as §1
[6] = Ratio of drug uptake in SCID mouse xenograted with human HT-29 cells assessed as tumour retention to drug uptake in lung of SCID mouse xenografted with human HT-29 cells measured after 24 hrs using 177Lu labelled compound; type: ADME, tissue-based, Tumor/Lung; summary of the method: as §1
[7] = Drug internalization in human HT-29 cells assessed as efflux percentage measured at 24 hrs using 177Lu labelled compound by gamma counter method relative to control; type: ADME, cell-based; settings: ht-29, 24 h
Summary of the method: (§2)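 HT-29 cells (~1 × 10^6) loaded 2 h at 37 °C with 177Lu conjugate (100,000 cpm), washed, then given fresh medium. Medium collected and replaced at 1, 2, 4, 8, 24 h and gamma-counted; cells lysed in 10% SDS at 24 h. Efflux expressed as % of total internalized activity (effluxed + cell-retained); n = 3.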

[8] = Ratio of drug uptake in SCID mouse xenograted with human HT-29 cells assessed as tumour retention to drug uptake in spleen of SCID mouse xenografted with human HT-29 cells measured after 4 hrs using 177Lu labelled compound; type: ADME, tissue-based, Tumor/Spleen; summary of the method: as §1
[9] = Ratio of drug uptake in SCID mouse xenograted with human HT-29 cells assessed as tumour retention to drug uptake in kidney of SCID mouse xenografted with human HT-29 cells measured after 24 hrs using 177Lu labelled compound; type: ADME, tissue-based, Tumor/Kidney; summary of the method: as §1
[10] = Ratio of drug uptake in SCID mouse xenograted with human HT-29 cells assessed as tumour retention to drug uptake in muscle of SCID mouse xenografted with human HT-29 cells measured after 72 hrs using 177Lu labelled compound; type: ADME, tissue-based, Tumor/Muscle; summary of the method: as §1
[11] = Ratio of drug uptake in SCID mouse xenograted with human HT-29 cells assessed as tumour retention to drug uptake in pancreas of SCID mouse xenografted with human HT-29 cells measured after 4 hrs using 177Lu labelled compound; type: ADME, tissue-based, Tumor/Pancreas; summary of the method: as §1
[12] = Ratio of drug uptake in SCID mouse xenograted with human HT-29 cells assessed as tumour retention to drug uptake in blood of SCID mouse xenografted with human HT-29 cells measured after 4 hrs using 177Lu labelled compound; type: ADME, tissue-based, Tumor/Blood; summary of the method: as §1
[13] = Ratio of drug uptake in SCID mouse xenograted with human HT-29 cells assessed as tumour retention to drug uptake in pancreas of SCID mouse xenografted with human HT-29 cells measured after 72 hrs using 177Lu labelled compound; type: ADME, tissue-based, Tumor/Pancreas; summary of the method: as §1
[14] = Drug retention in liver of mouse xenografted with human HT-29 cells assessed as tissue-conjugate adduct formation at 29.6 MBq measured after 72 hrs using 177Lu labelled compound by SDS-PAGE analysis; type: ADME, tissue-based; settings: in vivo
Summary of the method: (§3)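 HT-29 xenograft mice given 800 μCi (29.6 MBq) 177Lu conjugate i.v. and killed at 72 h. Tumor, liver and kidney homogenized in RIPA with protease inhibitor and supernatants run on SDS-PAGE autoradiography. Other supernatant aliquots filtered through 10 kDa MWCO devices to give the % macromolecule-associated radioactivity; n = 3.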

[15] = Drug internalization in cytoplasm of human HT-29 cells within 2 hrs using Eu labelled compound by lysotracker green staining confocal microscopic analysis; type: ADME, subcellular; settings: ht-29, 2 h
Summary of the method: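 HT-29 cells (1.25 × 10^5/well) incubated 2 h at 37 °C with natEu conjugate (5 μM), with or without N1 (20 μM). Lysotracker Green (100 nM) added for 1 h; cells washed, formaldehyde-fixed and imaged confocally at 405/488 nm excitation. Mean pixel intensity normalized to cell count.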

[16] = Drug retention in kidney of mouse xenografted with human HT-29 cells assessed as tissue-conjugate adduct formation at 29.6 MBq measured after 72 hrs using 177Lu labelled compound by SDS-PAGE analysis; type: ADME, tissue-based; settings: in vivo; summary of the method: as §3
[17] = target: Cathepsin B (Homo sapiens, UniProt P07858); experiment: Binding affinity to cathepsin B in human HT-29 cells assessed as intracellular adduct formation at 0.74 MBq incubated for 4 hrs using 177Lu labelled compound by SDS-PAGE analysis; type: cell-based; design: dose or concentration left out as unconfirmed
Summary of the method: (§4)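 HT-29 cells (1 × 10^6/well) incubated 4 h at 37 °C with 177Lu conjugate (20 μCi, 0.74 MBq) in 1 mL medium, with or without E-64 (10 μM) or NTSR1 peptide N1 (20 μM). Cells washed and refed; at set times cells pooled, RIPA-lysed with protease inhibitor. Lysates heated 85 °C 2 min, run on 16% tris-glycine SDS-PAGE, and phosphor autoradiography taken after 72 h exposure.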

[18] = target: Neurotensin receptor type 1 (Homo sapiens, UniProt P30989); experiment: Displacement of [177Lu] DOTA-beta-ala-[N-alpha-Me8, Dmt11, Tle12] NT6-13 from neurotensin receptor in human HT-29 cells incubated for 45 mins by gamma counter analysis; type: cell-based
Summary of the method: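 HT-29 cells (~1 × 10^6) in McCoy's 5A with HEPES and 2 mg/mL BSA, pH 7.4. Incubated 45 min at 37 °C with 177Lu-N1 (100,000 cpm) plus conjugate at 5 nM–1 μM. Cells washed, bound activity gamma-counted, IC50 obtained by nonlinear regression; biological triplicate.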

[19] = Drug internalization in human HT-29 cells assessed as efflux fraction measured at 2 hrs using 177Lu labelled compound by gamma counter method; type: ADME, cell-based; settings: ht-29, 2 h; summary of the method: as §2
[20] = target: Procathepsin L (Homo sapiens, UniProt P07711); experiment: Binding affinity to cathepsin L in human HT-29 cells assessed as intracellular adduct formation at 0.74 MBq incubated for 4 hrs using 177Lu labelled compound by SDS-PAGE analysis; type: cell-based; design: dose or concentration left out as unconfirmed; summary of the method: as §4
[21] = Stability of 177Lu labelled compound in human serum assessed as parent compound remaining at 37 degC after 24 hrs by RP-HPLC analysis; type: ADME, cell-free; settings: read-out: Stability
Summary of the method: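 Radioconjugate (1.5 mCi, 55.5 MBq) was incubated in 300 μL human serum at 37 °C. At 1, 3 and 24 h, acetonitrile was added and samples were spun at 12,000×g for 5 min. Supernatant was dried under nitrogen, reconstituted in water and analyzed by radio-HPLC.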

Sequence of Neurotensin receptor type 1 (P30989 whole entry): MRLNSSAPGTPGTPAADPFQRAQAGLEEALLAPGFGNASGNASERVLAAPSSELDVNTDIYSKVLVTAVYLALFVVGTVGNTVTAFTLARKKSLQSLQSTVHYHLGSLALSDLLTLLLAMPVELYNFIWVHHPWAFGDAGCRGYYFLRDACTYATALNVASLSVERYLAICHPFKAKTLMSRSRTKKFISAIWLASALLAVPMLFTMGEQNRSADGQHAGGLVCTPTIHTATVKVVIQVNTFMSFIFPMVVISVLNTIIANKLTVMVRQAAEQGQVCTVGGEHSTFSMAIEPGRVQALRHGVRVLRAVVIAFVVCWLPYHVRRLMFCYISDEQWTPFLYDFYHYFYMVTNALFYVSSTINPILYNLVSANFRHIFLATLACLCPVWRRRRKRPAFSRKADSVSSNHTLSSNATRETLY
Sequence of Procathepsin L (P07711 114-333 limits assumed): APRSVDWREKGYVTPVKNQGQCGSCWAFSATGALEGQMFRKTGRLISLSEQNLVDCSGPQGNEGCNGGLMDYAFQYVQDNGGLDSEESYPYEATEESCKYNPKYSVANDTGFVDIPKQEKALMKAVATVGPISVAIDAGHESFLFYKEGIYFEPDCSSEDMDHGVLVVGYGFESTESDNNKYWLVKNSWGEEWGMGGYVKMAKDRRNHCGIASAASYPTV

Cc1cc(C)c(C(=O)OCC(=O)[C@H](CCCCNC(=O)CNC(=O)[C@@H](CO)NC(=O)[C@@H](CO)NC(=O)[C@@H](CO)NC(=O)Cn2cc(C[C@H](NC(=O)CN3CCN(CC(=O)O)CCN(CC(=O)O)CCN(CC(=O)O)CC3)C(=O)N[C@H](CO)C(=O)N[C@H](CO)C(=O)N[C@H](CO)C(=O)N[C@@H](CCCCN)C(=O)N3CCC[C@H]3C(=O)N(C)[C@@H](CCCNC(=N)N)C(=O)N[C@@H](CCCNC(=N)N)C(=O)N3CCC[C@H]3C(=O)N[C@@H](Cc3c(C)cc(O)cc3C)C(=O)N[C@H](C(=O)N[C@@H](CC(C)C)C(=O)O)C(C)(C)C)nn2)NC(=O)[C@H](Cc2ccccc2)NC(=O)OCc2ccccc2)c(C)c1
Ratio [1]: 30 | Ratio [2]: 0.2 | Ratio [3]: 0.13 | Ratio [4]: 2 | Ratio [5]: 1.9 | Ratio [6]: 2.2 | Drug uptake [7]: 39% | Ratio [8]: 0.5 | Ratio [9]: 0.15 | Ratio [10]: 16 | Ratio [11]: 9 | Kp at 4 h [12]: 6.5 | Ratio [13]: 6.5

Cc1cc(O)cc(C)c1C[C@H](NC(=O)[C@@H]1CCCN1C(=O)[C@H](CCCNC(=N)N)NC(=O)[C@H](CCCNC(=N)N)N(C)C(=O)[C@@H]1CCCN1C(=O)[C@H](CCCCN)NC(=O)[C@@H](CO)NC(=O)[C@@H](CO)NC(=O)[C@@H](CO)NC(=O)[C@H](Cc1cn(CCNC(=O)[C@H](CCCNC(=N)N)NC(=O)[C@H](CC(C)C)NC(=O)C2OC2C(=O)O)nn1)NC(=O)CN1CCN(CC(=O)O)CCN(CC(=O)O)CCN(CC(=O)O)CC1)C(=O)N[C@H](C(=O)N[C@@H](CC(C)C)C(=O)O)C(C)(C)C (some centres not stated)
Ratio [1]: 137 | Ratio [2]: 8.4 | Ratio [3]: 0.1 | Drug uptake [14]: Active | Drug uptake [15]: Active | Ratio [4]: 2 | Ratio [5]: 5.5 | Drug uptake [16]: Active | Ratio [6]: 15 | Activity [17]: Active | Drug uptake [7]: 50% | Ratio [8]: 5 | IC50 [18]: 60 nM | Ratio [9]: 0.08 | Drug uptake [19]: 27.3% | Ratio [10]: 153 | Ratio [11]: 38 | Activity [20]: Active | remaining at 24 h [21]: 36.9% | Kp at 4 h [12]: 337 | Ratio [13]: 30

Cc1cc(O)cc(C)c1C[C@H](NC(=O)[C@@H]1CCCN1C(=O)[C@H](CCCNC(=N)N)NC(=O)[C@H](CCCNC(=N)N)N(C)C(=O)[C@@H]1CCCN1C(=O)[C@H](CCCCN)NC(=O)[C@@H](CO)NC(=O)[C@@H](CO)NC(=O)[C@@H](CO)NC(=O)[C@H](Cc1cn(CCNC(=O)[C@H](CCCNC(=N)N)NC(=O)[C@H](CC(C)C)NC(=O)CCC(=O)O)nn1)NC(=O)CN1CCN(CC(=O)O)CCN(CC(=O)O)CCN(CC(=O)O)CC1)C(=O)N[C@H](C(=O)N[C@@H](CC(C)C)C(=O)O)C(C)(C)C
Drug uptake [14]: Not Active | Drug uptake [15]: Active | Drug uptake [16]: Not Active | Activity [17]: inactive | IC50 [18]: 63 nM | Drug uptake [19]: 32.3% | Activity [20]: inactive | remaining at 24 h [21]: 49.5%
